Experimental data: the M2OR odorant receptor database
Changes are numbered by the printed parent chain.

Legend:
Details in all cases: stereoisomer not certain
[1] = system: T1, O1440
T1 sequence (whole entry): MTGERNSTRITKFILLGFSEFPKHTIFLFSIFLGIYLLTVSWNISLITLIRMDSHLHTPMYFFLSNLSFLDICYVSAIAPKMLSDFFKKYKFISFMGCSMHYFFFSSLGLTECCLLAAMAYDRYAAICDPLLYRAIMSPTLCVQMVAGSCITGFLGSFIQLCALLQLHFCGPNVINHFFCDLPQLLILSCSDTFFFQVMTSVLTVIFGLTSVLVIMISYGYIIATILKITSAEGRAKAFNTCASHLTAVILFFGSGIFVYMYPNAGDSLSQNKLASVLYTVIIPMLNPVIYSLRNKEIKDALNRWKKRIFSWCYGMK
In short: (§1)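 Each receptor–molecule pair is labelled responsive or non-responsive (inactive) according to whether the original authors judged the measured signal statistically different from baseline. The data were taken from the main text and supplementary material of published papers and checked for typos and inconsistencies. Assay methods differed by source, with transient luciferase assays in mammalian cell lines being common.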

[2] = system: T2, O10R2 I170L
T2 sequence (whole entry): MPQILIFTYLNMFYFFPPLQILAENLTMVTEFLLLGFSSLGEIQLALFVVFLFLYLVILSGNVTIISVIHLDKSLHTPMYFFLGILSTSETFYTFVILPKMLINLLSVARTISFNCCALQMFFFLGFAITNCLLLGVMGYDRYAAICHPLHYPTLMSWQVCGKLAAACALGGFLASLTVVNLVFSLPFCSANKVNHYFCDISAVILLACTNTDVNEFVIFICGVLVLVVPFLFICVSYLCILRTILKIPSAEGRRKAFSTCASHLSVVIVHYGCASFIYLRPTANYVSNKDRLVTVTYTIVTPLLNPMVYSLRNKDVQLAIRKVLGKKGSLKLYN
In short: as §1

[3] = system: T3, O10T2 I137M
T3 sequence (whole entry): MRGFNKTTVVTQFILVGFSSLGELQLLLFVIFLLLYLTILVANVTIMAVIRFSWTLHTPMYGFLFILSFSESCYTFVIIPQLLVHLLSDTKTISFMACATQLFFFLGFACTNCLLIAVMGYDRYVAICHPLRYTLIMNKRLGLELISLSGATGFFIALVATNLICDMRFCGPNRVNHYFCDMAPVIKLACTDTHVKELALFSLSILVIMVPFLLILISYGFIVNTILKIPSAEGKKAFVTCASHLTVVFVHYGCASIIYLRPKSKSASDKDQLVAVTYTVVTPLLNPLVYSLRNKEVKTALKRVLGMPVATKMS
In short: as §1

[4] = system: T4, O10V1 Q123R
T4 sequence (whole entry): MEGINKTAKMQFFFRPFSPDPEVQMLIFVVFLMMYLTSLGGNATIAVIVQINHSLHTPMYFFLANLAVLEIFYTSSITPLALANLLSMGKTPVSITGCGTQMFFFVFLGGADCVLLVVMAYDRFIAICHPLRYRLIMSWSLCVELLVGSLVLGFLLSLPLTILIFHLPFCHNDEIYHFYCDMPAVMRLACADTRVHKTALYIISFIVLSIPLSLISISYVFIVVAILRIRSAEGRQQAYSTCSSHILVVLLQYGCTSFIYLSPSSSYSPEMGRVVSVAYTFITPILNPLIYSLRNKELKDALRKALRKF
In short: as §1

[5] = system: T5, O10X1 N4T R181S
T5 sequence (whole entry): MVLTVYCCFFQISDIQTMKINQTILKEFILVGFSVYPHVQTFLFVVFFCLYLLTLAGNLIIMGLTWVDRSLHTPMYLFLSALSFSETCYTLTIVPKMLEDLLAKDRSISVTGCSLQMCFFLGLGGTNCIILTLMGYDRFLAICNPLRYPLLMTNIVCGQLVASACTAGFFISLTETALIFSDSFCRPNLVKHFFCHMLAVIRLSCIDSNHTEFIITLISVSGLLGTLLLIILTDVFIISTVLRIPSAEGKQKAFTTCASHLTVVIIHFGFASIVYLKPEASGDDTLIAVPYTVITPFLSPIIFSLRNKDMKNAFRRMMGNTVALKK
In short: as §1

[6] = system: T6, O11G2 F3I I99N V116I
T6 sequence (whole entry): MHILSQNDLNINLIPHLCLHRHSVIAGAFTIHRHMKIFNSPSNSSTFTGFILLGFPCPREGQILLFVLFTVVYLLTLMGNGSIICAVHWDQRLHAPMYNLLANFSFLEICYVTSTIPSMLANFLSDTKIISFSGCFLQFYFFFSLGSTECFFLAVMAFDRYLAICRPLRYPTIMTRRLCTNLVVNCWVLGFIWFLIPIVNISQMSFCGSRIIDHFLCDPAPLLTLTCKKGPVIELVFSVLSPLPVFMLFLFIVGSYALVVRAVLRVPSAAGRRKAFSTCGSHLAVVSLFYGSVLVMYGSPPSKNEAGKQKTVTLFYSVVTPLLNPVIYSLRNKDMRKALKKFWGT
In short: as §1

[7] = system: T7, O11H1 M240V
T7 sequence (whole entry): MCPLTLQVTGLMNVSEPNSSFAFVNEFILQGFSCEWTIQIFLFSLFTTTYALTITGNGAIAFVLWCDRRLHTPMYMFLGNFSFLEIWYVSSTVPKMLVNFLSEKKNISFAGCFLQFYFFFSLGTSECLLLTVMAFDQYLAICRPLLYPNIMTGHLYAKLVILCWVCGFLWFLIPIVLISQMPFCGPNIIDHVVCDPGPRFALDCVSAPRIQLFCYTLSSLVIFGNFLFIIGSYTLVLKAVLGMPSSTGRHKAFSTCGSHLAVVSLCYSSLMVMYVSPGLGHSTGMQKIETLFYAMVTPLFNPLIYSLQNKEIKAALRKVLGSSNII
In short: as §1

[8] = system: T8, O11H6 I107T
T8 sequence (whole entry): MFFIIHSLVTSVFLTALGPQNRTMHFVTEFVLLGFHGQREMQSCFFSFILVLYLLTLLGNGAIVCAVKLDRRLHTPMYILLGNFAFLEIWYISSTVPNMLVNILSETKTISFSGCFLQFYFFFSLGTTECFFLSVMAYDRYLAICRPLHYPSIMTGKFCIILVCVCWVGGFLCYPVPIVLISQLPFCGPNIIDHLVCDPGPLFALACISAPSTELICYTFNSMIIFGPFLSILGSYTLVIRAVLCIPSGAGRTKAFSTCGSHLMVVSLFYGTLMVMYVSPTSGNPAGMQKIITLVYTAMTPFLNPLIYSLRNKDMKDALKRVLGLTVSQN
In short: as §1

[9] = system: T9, O11HC C156Y V240M
T9 sequence (whole entry): T7 sequence (whole entry) with S33T, R68W, V240M
In short: as §1

[10] = system: T10, O12D2 S104F
T10 sequence (whole entry): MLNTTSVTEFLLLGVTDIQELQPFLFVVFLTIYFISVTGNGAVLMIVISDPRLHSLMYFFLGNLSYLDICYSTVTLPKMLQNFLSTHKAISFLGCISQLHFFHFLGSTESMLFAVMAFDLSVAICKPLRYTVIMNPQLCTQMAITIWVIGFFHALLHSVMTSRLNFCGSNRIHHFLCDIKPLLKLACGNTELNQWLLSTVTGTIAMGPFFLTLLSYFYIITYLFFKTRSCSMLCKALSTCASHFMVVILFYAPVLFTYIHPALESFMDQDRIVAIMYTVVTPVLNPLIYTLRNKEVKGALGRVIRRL
In short: as §1

[11] = system: T11, O13C2 H6Q
T11 sequence (whole entry): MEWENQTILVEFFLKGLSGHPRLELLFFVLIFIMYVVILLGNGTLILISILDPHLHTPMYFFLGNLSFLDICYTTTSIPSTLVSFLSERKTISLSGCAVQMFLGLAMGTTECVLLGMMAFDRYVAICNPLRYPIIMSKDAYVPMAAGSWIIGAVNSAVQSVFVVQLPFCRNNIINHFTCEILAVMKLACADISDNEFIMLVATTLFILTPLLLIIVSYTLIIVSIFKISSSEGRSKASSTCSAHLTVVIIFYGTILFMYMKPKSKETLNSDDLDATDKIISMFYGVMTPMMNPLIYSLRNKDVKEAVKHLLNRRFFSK
In short: as §1

[12] = system: T12, O13C8 A19D
T12 sequence (whole entry): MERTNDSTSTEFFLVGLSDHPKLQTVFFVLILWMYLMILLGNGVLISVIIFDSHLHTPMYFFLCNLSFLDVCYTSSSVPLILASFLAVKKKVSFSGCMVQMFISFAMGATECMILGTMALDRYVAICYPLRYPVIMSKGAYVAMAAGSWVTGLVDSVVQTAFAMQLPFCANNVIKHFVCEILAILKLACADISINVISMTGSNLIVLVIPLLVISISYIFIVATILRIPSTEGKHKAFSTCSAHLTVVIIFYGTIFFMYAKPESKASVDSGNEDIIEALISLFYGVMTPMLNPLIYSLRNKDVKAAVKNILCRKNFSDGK
In short: as §1

[13] = system: T13, O13C9 H17L V19G L23H
T13 sequence (whole entry): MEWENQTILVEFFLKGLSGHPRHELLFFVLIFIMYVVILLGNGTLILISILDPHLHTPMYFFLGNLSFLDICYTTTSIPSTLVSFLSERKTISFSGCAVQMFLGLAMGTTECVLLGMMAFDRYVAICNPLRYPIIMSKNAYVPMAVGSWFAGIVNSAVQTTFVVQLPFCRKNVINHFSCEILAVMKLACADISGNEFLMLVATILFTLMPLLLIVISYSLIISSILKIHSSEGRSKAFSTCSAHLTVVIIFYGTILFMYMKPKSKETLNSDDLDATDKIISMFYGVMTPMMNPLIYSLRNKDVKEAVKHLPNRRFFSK
In short: as §1

[14] = system: T14, O13C9 Q6H
T14 sequence (whole entry): T13 sequence (whole entry) with Q6H, L17H, G19V, H23L
In short: as §1

[15] = system: T15, O13F1 F18S T254M
T15 sequence (whole entry): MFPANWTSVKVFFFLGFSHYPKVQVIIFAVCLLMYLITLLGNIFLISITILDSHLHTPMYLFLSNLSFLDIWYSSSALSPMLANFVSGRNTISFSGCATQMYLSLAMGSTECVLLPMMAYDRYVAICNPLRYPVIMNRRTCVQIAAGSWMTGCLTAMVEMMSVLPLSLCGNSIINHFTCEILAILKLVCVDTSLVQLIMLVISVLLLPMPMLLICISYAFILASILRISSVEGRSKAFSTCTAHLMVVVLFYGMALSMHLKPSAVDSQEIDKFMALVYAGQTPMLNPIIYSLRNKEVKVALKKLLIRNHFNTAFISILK
In short: as §1

[16] = system: T16, O13F1 F18S
T16 sequence (whole entry): T15 sequence (whole entry) with M254T
In short: as §1

[17] = system: T17, O13G1 K46I M146L
T17 sequence (whole entry): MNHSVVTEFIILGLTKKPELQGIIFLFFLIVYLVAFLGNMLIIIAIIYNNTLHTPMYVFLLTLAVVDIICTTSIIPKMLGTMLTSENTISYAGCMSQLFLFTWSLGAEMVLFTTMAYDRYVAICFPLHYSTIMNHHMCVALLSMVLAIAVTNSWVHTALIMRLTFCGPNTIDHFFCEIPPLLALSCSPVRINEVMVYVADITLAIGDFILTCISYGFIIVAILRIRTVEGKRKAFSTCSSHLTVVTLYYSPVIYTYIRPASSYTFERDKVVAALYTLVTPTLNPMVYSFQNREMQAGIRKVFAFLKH
In short: as §1

[18] = system: T18, O13G1
T18 sequence (whole entry): T17 sequence (whole entry) with I46K, I132V, L146M
In short: as §1

[19] = system: T19, O13H1 Y266S
T19 sequence (whole entry): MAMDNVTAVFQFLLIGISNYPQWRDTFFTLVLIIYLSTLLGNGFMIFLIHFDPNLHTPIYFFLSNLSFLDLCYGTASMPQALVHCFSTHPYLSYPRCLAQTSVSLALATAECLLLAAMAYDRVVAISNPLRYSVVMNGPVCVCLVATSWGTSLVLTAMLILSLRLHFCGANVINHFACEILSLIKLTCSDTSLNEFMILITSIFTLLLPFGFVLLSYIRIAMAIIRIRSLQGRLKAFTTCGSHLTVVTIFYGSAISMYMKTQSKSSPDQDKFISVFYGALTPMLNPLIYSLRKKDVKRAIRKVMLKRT
In short: as §1

[20] = system: T20, O13J1
T20 sequence (whole entry): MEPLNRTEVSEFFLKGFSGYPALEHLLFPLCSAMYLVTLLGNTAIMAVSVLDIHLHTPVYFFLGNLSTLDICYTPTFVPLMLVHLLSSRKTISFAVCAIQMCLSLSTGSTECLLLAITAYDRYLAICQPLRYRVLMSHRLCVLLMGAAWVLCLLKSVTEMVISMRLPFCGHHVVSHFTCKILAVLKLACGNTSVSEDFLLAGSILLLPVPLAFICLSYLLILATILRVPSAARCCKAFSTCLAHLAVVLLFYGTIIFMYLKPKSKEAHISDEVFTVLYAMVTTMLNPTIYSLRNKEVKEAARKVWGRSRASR
In short: as §1

Measured: odorant receptor agonist call;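 further: active if original authors judged signal statistically different from baseline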

CCCCCCCC(=O)CCCCCCC
inactive: [1]

O=C1C=CCCCCCCCCCCCCO1
active: [1]

O=C1CCCC=CCCCCCCCCCC1
active: [1]

C1CCCCCCCCCCCCCC1
inactive: [1]

CCC1OC(=O)C(O)=C1C (stereo not drawn)
not listed: [1]
inactive: all other assays above
